From ChEMBL document CHEMBL4325827, “Bifidenone: Structure-Activity Relationship and Advanced Preclinical Candidate” (J Med Chem, 2018)

What was measured:
[1] = Toxicity in Crl:NU(NCr)-Foxn1 nu mouse xenografted with human LOX-IMVI cells assessed as maximum body weight loss at 30 mg/kg, ip qd administered for 7 consecutive days measured after 5 days post dose relative to control; type: organism-based; details: in vivo, 120 h
In short: (§1)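 Female athymic nude mice bearing subcutaneous xenografts, started from cultured cells (NCI-H460, Calu-6, NCI-H69, LOX-IMVI) or from serially passaged tumour fragments (NCI-H522). Mice were grouped into vehicle and treatment arms at tumour volumes of about 75-200 mm3. Dosing was ip at 5-10 mL/kg in 22% ethanol, 38% PEG400, 40% 20 mM Na citrate pH 5.0. Caliper volumes were taken as (length × width2)/2. Treated and control delta weights were median tumour weight minus staging-day median.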

ACHN = test: Antiproliferative activity against taxane-resistant human ACHN cells after 72 hrs by CellTiter 96 aqueous nonradioactive cell proliferation assay; type: functional, cell-based
In short: (§2)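 Antiproliferation in cultured tumour cells, at least 3 replicate wells per concentration per experiment. NCI-H460 came from ATCC. M14, NCI/ADR-RES, OVCAR-4, HCT-15, ACHN and SF-295 came from the National Cancer Institute. IC50 reported from single experiments where no SD is given.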

[2] = Drug uptake in tumor of human NCI-H460 cells xenografted in Crl:NU(NCr)-Foxn1 nu mouse at 40 mg/kg, ip measured at 3 hrs post injection by LC-MS analysis; type: ADME, organism-based, Neoplasm; details: in vivo
In short: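 Male Nu/Nu mice, some bearing NCI-H460 or LOX-IMVI xenografts, given a single ip dose at 3 mL/kg. Organic vehicle components were dissolved first, with the aqueous part added gradually. Mice were euthanized at 1 h or 3 h. Cardiac blood was taken into NaEDTA/NaF plasma separator tubes. Quantification used loratadine internal standard against a spiked blank-plasma curve. Tumours were run as duplicate ~200 mg samples homogenized in 3% SDS and extracted twice with ethyl acetate, assuming 1 g tissue = 1 mL.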

HCT-15 = test: Antiproliferative activity against taxane-resistant human HCT15 cells after 72 hrs by CellTiter 96 aqueous nonradioactive cell proliferation assay; type: functional, cell-based; details: HCT-15, 72 h; in short: as §2
[3] = Toxicity in Crl:NU(NCr)-Foxn1 nu mouse xenografted with human Calu6 cells assessed as maximum body weight loss at 60 mg/kg, ip qd administered for 3 consecutive days followed by 2 days of rest for 4 cycles measured after 2 days post dose relative to control; type: organism-based; details: in vivo, 48 h; in short: as §1
NCI-H522 = test: Antitumor activity against human NCI-H522 cells xenografted in Crl:NU(NCr)-Foxn1 nu mouse assessed as tumor growth inhibition at 40 mg/kg, ip qd administered for 3 consecutive days followed by 2 days of rest for 3 cycles relative to control; type: functional; details: 48 h, read-out: TGI; in short: as §1
[4] = Toxicity in Crl:NU(NCr)-Foxn1 nu mouse xenografted with human NCI-H460 cells assessed as maximum body weight loss at 60 mg/kg, ip qd administered for 3 consecutive days followed by 2 days of rest for 3 cycles measured after 8 days post dose relative to control; type: organism-based; details: in vivo, 192 h; in short: as §1

## C=CC[C@H]1C[C@]2([C@H](C)Cc3cc(O)c(OC)cc3F)OCOC2=CC1=O
[1]
  Activity: 9%
ACHN
  IC50: 0.012 µM
[2]
  Drug uptake: Active
HCT-15
  IC50: 0.014 µM
[3]
  Activity: 2%
NCI-H522
  inhibition in vivo at 40 mg/kg: 54%
[4]
  Activity: 12%
